The nature of data set [1]: Half life in mouse liver microsomes. Format: ADME, Microsome. (In general: Liver microsomes are a subcellular fraction often used to study metabolism.)
Another data set relates to SNB-75. Put plainly: Growth inhibition of human SNB75 cells after 72 hrs by MTS assay. The class given is functional. The settings on record: SNB-75, 72 h. A general note: Tetrazolium dyes change colour on reduction, which living cells bring about.
Data set [2] can be described thus: Solubility in neutral water. Format: physicochemical.
The subject of the next data set is HT-29. Briefly: Growth inhibition of human HT-29 cells after 72 hrs by MTS assay. The class given is functional. As to conditions: HT-29, 72 h.
Data set [3] is described as follows: Lipophilicity, log D of the compound in pH 7.4 PBS buffer. The class given is physicochemical.
The subject of another data set is HCT-116. Briefly: Growth inhibition of human HCT116 cells after 72 hrs by MTS assay. Format: functional. The settings on record: HCT-116, 72 h.
The nature of data set [4]: Apparent permeability from basolateral to apical side in human Caco2 cells at 10 uM. The class given is ADME, cell-based. The settings on record: Caco-2. Summed up: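 Caco-2 monolayers, test compound at 10 μM. Apparent permeability measured in both directions, apical to basolateral and basolateral to apical. Efflux ratio = P_app B to A / P_app A to B. Run by a contract lab following published methods. Mean of three independent triplicate experiments.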

The next data set relates to UACC-62. Put plainly: Growth inhibition of human UACC62 cells after 72 hrs by MTS assay. Format: functional. The settings on record: UACC-62, 72 h.
Another data set deals with MOLT-4. Put plainly: Growth inhibition of human MOLT4 cells after 72 hrs by MTS assay. The class given is functional. As to conditions: MOLT-4, 72 h.
A further data set deals with CCRF-CEM. Put plainly: Growth inhibition of human CCRF-CEM cells after 72 hrs by MTS assay. Format: functional.
For the next data set, the target named is Cytochrome P450 3A4 (Homo sapiens, UniProt P08684). Put plainly: Inhibition of human CYP3A4. The class given is ADME.
The test system of a further data set is COLO 205. Briefly: Growth inhibition of human COLO205 cells after 72 hrs by MTS assay. The class given is functional. As to conditions: COLO 205, 72 h.
In the next data set the test system is OVCAR-5. Briefly: Growth inhibition of human OVCAR5 cells after 72 hrs by MTS assay. The class given is functional. The settings on record: OVCAR-5, 72 h.
In another data set the test system is NCI-H460. Put plainly: Growth inhibition of human NCI-H460 cells after 72 hrs by MTS assay. Format: functional. As to conditions: NCI-H460, 72 h.
A short description of data set [5]: Half life in mouse plasma. The class given is ADME, cell-free.
Another data set relates to NCI-H322M. Briefly: Growth inhibition of human NCI-H322M cells after 72 hrs by MTS assay. The class given is functional.

A word on the half-life: it is the time in which the quantity being followed falls by half. As a reminder, the GI50 is the concentration giving 50% growth inhibition. Usually solubility stands for the concentration that dissolves in the medium under given conditions. High values mean a readily soluble substance, low ones a poorly soluble substance. A word on the logD: it is the decadic logarithm of the distribution of all forms, ionised or not, between an organic phase and buffer at a given pH. Lower therefore signals a more hydrophilic compound. What is called Papp B→A is the apparent permeability from the basolateral to the apical side of a cell layer.

Cytochrome P450 3A4, sequence (P08684 whole entry): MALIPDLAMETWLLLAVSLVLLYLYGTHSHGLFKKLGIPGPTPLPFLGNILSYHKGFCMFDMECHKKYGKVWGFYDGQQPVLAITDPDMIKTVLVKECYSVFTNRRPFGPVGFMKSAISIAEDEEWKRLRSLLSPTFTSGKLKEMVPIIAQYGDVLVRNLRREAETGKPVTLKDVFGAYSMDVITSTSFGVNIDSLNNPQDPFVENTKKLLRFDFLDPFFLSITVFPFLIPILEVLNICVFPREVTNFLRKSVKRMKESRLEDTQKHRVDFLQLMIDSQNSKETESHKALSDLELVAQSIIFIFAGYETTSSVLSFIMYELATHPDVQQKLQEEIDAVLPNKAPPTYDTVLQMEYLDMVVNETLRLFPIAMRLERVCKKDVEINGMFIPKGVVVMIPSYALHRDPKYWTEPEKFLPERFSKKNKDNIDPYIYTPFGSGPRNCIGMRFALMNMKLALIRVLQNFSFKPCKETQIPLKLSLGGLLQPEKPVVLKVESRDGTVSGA

On to `O=C(CCCCCCC(=O)Nc1ccccc1)NO` [VORINOSTAT], for which the results for the half-life in [1] and in data set [5] were 1.37 h and 3.3 h, respectively. The GI50 in the data set on SNB-75 stood at 0.79 µM; in the data set on HT-29, 0.79 µM; in the data set on HCT-116, 0.4 µM; in the data set with UACC-62 it was 0.4 µM; with MOLT-4, 0.4 µM; in the data set on CCRF-CEM, 0.8 µM. The GI50 with COLO 205, in the data set on OVCAR-5, with NCI-H460 and in the data set with NCI-H322M was 0.79 µM each time. The compound also gave a solubility in [2] of more than 170 µg/mL. In [3], the logD was determined as 1. Further, in [4], the Papp B→A at 10 µM is 1.7 ×10⁻⁶ cm/s. On Cytochrome P450 3A4, this compound returned an INH of 24.8 µM.

The record behind these values is ChEMBL document CHEMBL2034936, “Discovery and extensive in vitro evaluations of NK-HDAC-1: a chiral histone deacetylase inhibitor as a promising lead” (J Med Chem, 2012).
